Measured values published in paper PMC5774851 (Journal of medicinal chemistry, 2016).

Experiments:
[1] = test system: Slc3a1 knockout male mice; settings: knockout mouse model of cystinuria, previous study; cited from earlier work
[2] = Chemical stability in pH 7.4 phosphate buffered saline at 37 °C by LC-MS; type: physicochemical
Summary of the method: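 Test compound incubated in pH 7.4 phosphate-buffered saline at 37 °C. Loss of parent compound followed over time by LC-MS, and half-life taken from its disappearance.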

[3] = In situ AFM measurement of L-cystine crystal step velocities; settings: aqueous 2 mM L-cystine; for V/V0 normalized step velocity @ 15 μM: 15 μM inhibitor; for V/V0 normalized step velocity @ 30 μM: 30 μM inhibitor; for V/V0 normalized step velocity @ 45 μM: 45 μM inhibitor
[4] = test system: Slc3a1 knockout male mice; experiment: In vivo activity in genetic mouse model of cystinuria; settings: 29.3 μmol/kg daily gavage for 4 weeks
Summary of the method: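 Male Slc3a1 knockout mice in groups of six or seven received test compound at 29.3 μmol/kg by daily oral gavage for 4 weeks. Seven controls got water only. Read-out was the fraction of mice in each group that formed stones.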

[5] = L-cystine diamides in mouse urine after oral dosing; type: in vivo; settings: mice, daily gavage 29.3 μmol/kg, micromolar concentrations in urine
[6] = cited from earlier work

| Compound | Ratio (improvement in potency over the control CDME) (Fluorescence assay; EC2x ratio vs CDME) | Effect on stone size and stone burden [1] | Effect on the number of mice that formed stones [1] | half-life [2] [days] | V/V0 normalized step velocity @ 15 μM [3] | V/V0 normalized step velocity @ 30 μM [3] | V/V0 normalized step velocity @ 45 μM [3] | Effectiveness in preventing stone formation [4] | Oral bioavailability (found in urine after oral dosing) [5] | Concentration of L-cystine in the supernatant in the absence of inhibitor (Fluorescence assay; water, 25 °C, 72 h) | Reported equilibrium concentration of L-cystine [6] [mM] |
| --- | --- | --- | --- | --- | --- | --- | --- | --- | --- | --- | --- |
| COC(=O)[C@@H](N)CSSC[C@H](N)C(=O)OC [CDME, L-cystine dimethyl ester, reference compound] | 1.0 | effective in reducing stone size and stone burden | no effect | ~0.113 | 0.4–0.65 | 0.27–0.54 | 0.21–0.48 | – | – | – | – |
| Cl.Cl.N[C@@H](CSSC[C@H](N)C(=O)N1CCOCC1)C(=O)N1CCOCC1 [Compound 1a, L-Cystine bismorpholide] | – | – | – | 19.8 | 0.44–0.65 | 0.34–0.58 | 0.29–0.53 | ineffective | orally bioavailable | – | – |
| CN1CCN(C(=O)[C@@H](N)CSSC[C@H](N)C(=O)N2CCN(C)CC2)CC1.Cl.Cl.Cl.Cl [Compound 1b, L-cystine bis(N′-methylpiperazide)] | – | – | – | 46.2 | 0.52–0.66 | 0.32–0.50 | 0.30–0.40 | effective | orally bioavailable | – | – |
| N[C@@H](CSSC[C@H](N)C(=O)O)C(=O)O [L-cystine] | – | – | – | – | – | – | – | – | – | approximately 1 mM | 0.7 |
